From ChEMBL document CHEMBL5724801, “EUbOPEN Chemogenomics Library - Multiplex” (2024)
“And” between values parts separate entries of the source, which are not always exact repeats. Equal values may be shown once.

System: Fibroblast
Assay: Multiplex assay against human fibroblast
Assay type: toxicity, cell-based
Summary of the method: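 Live cells carried four stains from seeding: Hoechst33342, BioTracker Green Microtubule Cytoskeleton Dye, MitoTracker Red and Annexin V Alexa Fluor 680. They were imaged on a CQ1 microscope at 37°C and 5% CO2 after compound addition. Using CellPathfinder machine-learning gating, cells were split into Hoechst high-intensity objects or normal cells, normal cells into healthy, pyknosed or fragmented nuclei, and pyknosed cells into mitotic or apoptotic; tubulin, mitochondrial-mass and membrane-permeability phenotypes are per cents of healthy-nucleus cells.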

[1] = 12 h, 1 µM, compound concentration 1 uM
[2] = 12 h, 10 µM, compound concentration 10 uM
[3] = 24 h, 1 µM, compound concentration 1 uM
[4] = 24 h, 10 µM, compound concentration 10 uM
[5] = 48 h, 1 µM, compound concentration 1 uM
[6] = 48 h, 10 µM, compound concentration 10 uM

## COc1ccc2[nH]c(I)c(CCNC(C)=O)c2c1 [IODOMELATONIN]
[1]
  Population Apoptotic (%): 53% and 32%
  Population Fragmented Nuclei (%): 15% and 23%
  Population Healthy Nuclei (%): 64% and 60%
  Population Hoechst High Intensity Objects (%): 2% and 5%
  Population Membrane Permeable-Phenotype (%): 4% and 7%
  Population Mitochondria Different-Phenotype (%): 4% and 3%
  Population Mitotic Cells (%): 46% and 68%
  Population Normal (%): 97% and 94%
  Population Pyknosed Nuclei (%): 19% and 15%
  Population Tubulin-Different-Phenotype (%): 28% and 33%
  Total Cell Count: 137 and 173
[2]
  Population Apoptotic (%): 35% and 30%
  Population Fragmented Nuclei (%): 14% and 38%
  Population Healthy Nuclei (%): 64% and 44%
  Population Hoechst High Intensity Objects (%): 2% and 3%
  Population Membrane Permeable-Phenotype (%): 2% and 5%
  Population Mitochondria Different-Phenotype (%): 6% and 0%
  Population Mitotic Cells (%): 64% and 69%
  Population Normal (%): 97% and 96%
  Population Pyknosed Nuclei (%): 21% and 17%
  Population Tubulin-Different-Phenotype (%): 20% and 43%
  Total Cell Count: 148 and 157
[3]
  Population Apoptotic (%): 62% and 57%
  Population Fragmented Nuclei (%): 16% and 26%
  Population Healthy Nuclei (%): 63% and 57%
  Population Hoechst High Intensity Objects (%): 0% and 5%
  Population Membrane Permeable-Phenotype (%): 0% and 6%
  Population Mitochondria Different-Phenotype (%): 7%
  Population Mitotic Cells (%): 37% and 42%
  Population Normal (%): 99% and 94%
  Population Pyknosed Nuclei (%): 20% and 15%
  Population Tubulin-Different-Phenotype (%): 27% and 39%
  Total Cell Count: 134 and 176
[4]
  Population Apoptotic (%): 35% and 24%
  Population Fragmented Nuclei (%): 16% and 38%
  Population Healthy Nuclei (%): 58% and 41%
  Population Hoechst High Intensity Objects (%): 2% and 4%
  Population Membrane Permeable-Phenotype (%): 1% and 10%
  Population Mitochondria Different-Phenotype (%): 4% and 1%
  Population Mitotic Cells (%): 64% and 75%
  Population Normal (%): 97% and 95%
  Population Pyknosed Nuclei (%): 24% and 20%
  Population Tubulin-Different-Phenotype (%): 30% and 40%
  Total Cell Count: 143 and 149
[5]
  Population Apoptotic (%): 76% and 42%
  Population Fragmented Nuclei (%): 16% and 30%
  Population Healthy Nuclei (%): 64% and 55%
  Population Hoechst High Intensity Objects (%): 3% and 4%
  Population Membrane Permeable-Phenotype (%): 0% and 5%
  Population Mitochondria Different-Phenotype (%): 4% and 0%
  Population Mitotic Cells (%): 23% and 57%
  Population Normal (%): 96% and 95%
  Population Pyknosed Nuclei (%): 18% and 13%
  Population Tubulin-Different-Phenotype (%): 22% and 40%
  Total Cell Count: 147 and 163
[6]
  Population Apoptotic (%): 60% and 38%
  Population Fragmented Nuclei (%): 29% and 48%
  Population Healthy Nuclei (%): 56% and 38%
  Population Hoechst High Intensity Objects (%): 7% and 2%
  Population Membrane Permeable-Phenotype (%): 1% and 10%
  Population Mitochondria Different-Phenotype (%): 1% and 5%
  Population Mitotic Cells (%): 40% and 61%
  Population Normal (%): 92% and 98%
  Population Pyknosed Nuclei (%): 13% and 12%
  Population Tubulin-Different-Phenotype (%): 22% and 57%
  Total Cell Count: 159 and 150

## O=C(NCCN1CCC(n2c(=O)[nH]c3cc(Cl)ccc32)CC1)c1ccc(F)cc1 [HALOPEMIDE]
[1]
  Population Apoptotic (%): 32% and 44%
  Population Fragmented Nuclei (%): 11% and 27%
  Population Healthy Nuclei (%): 62% and 43%
  Population Hoechst High Intensity Objects (%): 0% and 7%
  Population Membrane Permeable-Phenotype (%): 1% and 10%
  Population Mitochondria Different-Phenotype (%): 10% and 0%
  Population Mitotic Cells (%): 67% and 56%
  Population Normal (%): 99% and 92%
  Population Pyknosed Nuclei (%): 26% and 29%
  Population Tubulin-Different-Phenotype (%): 29% and 56%
  Total Cell Count: 120 and 92
[2]
  Population Apoptotic (%): 55% and 31%
  Population Fragmented Nuclei (%): 15% and 24%
  Population Healthy Nuclei (%): 54% and 34%
  Population Hoechst High Intensity Objects (%): 3% and 4%
  Population Membrane Permeable-Phenotype (%): 0% and 6%
  Population Mitochondria Different-Phenotype (%): 17% and 14%
  Population Mitotic Cells (%): 44% and 68%
  Population Normal (%): 96% and 95%
  Population Pyknosed Nuclei (%): 30% and 41%
  Population Tubulin-Different-Phenotype (%): 77% and 87%
  Total Cell Count: 204 and 148
[3]
  Population Apoptotic (%): 58% and 37%
  Population Fragmented Nuclei (%): 16% and 32%
  Population Healthy Nuclei (%): 69% and 41%
  Population Hoechst High Intensity Objects (%): 3% and 10%
  Population Membrane Permeable-Phenotype (%): 1% and 5%
  Population Mitochondria Different-Phenotype (%): 9% and 8%
  Population Mitotic Cells (%): 41% and 62%
  Population Normal (%): 96% and 90%
  Population Pyknosed Nuclei (%): 13% and 26%
  Population Tubulin-Different-Phenotype (%): 38% and 59%
  Total Cell Count: 128 and 100
[4]
  Population Apoptotic (%): 67% and 41%
  Population Fragmented Nuclei (%): 23% and 26%
  Population Healthy Nuclei (%): 51% and 38%
  Population Hoechst High Intensity Objects (%): 5% and 6%
  Population Membrane Permeable-Phenotype (%): 0% and 12%
  Population Mitochondria Different-Phenotype (%): 28% and 32%
  Population Mitotic Cells (%): 32% and 58%
  Population Normal (%): 95% and 93%
  Population Pyknosed Nuclei (%): 24% and 35%
  Population Tubulin-Different-Phenotype (%): 78% and 94%
  Total Cell Count: 220 and 140
[5]
  Population Apoptotic (%): 52% and 35%
  Population Fragmented Nuclei (%): 14% and 38%
  Population Healthy Nuclei (%): 68% and 43%
  Population Hoechst High Intensity Objects (%): 3% and 4%
  Population Membrane Permeable-Phenotype (%): 4% and 14%
  Population Mitochondria Different-Phenotype (%): 7% and 4%
  Population Mitotic Cells (%): 47% and 64%
  Population Normal (%): 96% and 95%
  Population Pyknosed Nuclei (%): 17%
  Population Tubulin-Different-Phenotype (%): 36% and 63%
  Total Cell Count: 128 and 99
[6]
  Population Apoptotic (%): 80% and 48%
  Population Fragmented Nuclei (%): 32% and 35%
  Population Healthy Nuclei (%): 50% and 45%
  Population Hoechst High Intensity Objects (%): 10% and 5%
  Population Membrane Permeable-Phenotype (%): 0% and 10%
  Population Mitochondria Different-Phenotype (%): 35% and 15%
  Population Mitotic Cells (%): 19% and 52%
  Population Normal (%): 89% and 94%
  Population Pyknosed Nuclei (%): 17% and 19%
  Population Tubulin-Different-Phenotype (%): 77% and 96%
  Total Cell Count: 229 and 136
